Tests used:
[1] = biological target: Urokinase-type plasminogen activator (Rattus norvegicus, UniProt P29598); assay: Inhibition of rat uPA
Plasminogen = Plasminogen (Homo sapiens, UniProt P00747); assay: Inhibition of human plasmin
Method in brief: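 Plasmin from human plasma at about 5 mU was preincubated with inhibitor (0–250 µM final) for 15 min at 37 °C. Substrate was S-2366 at 580 µM in Tris pH 7.4. Initial rate was read at 405 nm, in duplicate. IC50 came from a four-parameter logistic fit.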

Prothrombin = Prothrombin (Homo sapiens, UniProt P00734); assay: Inhibition of human thrombin
Method in brief: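 Human plasma thrombin was assayed at 37 °C in Tris pH 8.3. […] Initial rate was read at 405 nm, in duplicate. IC50 was obtained from a four-parameter logistic fit.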

Coagulation factor X = Coagulation factor X (Homo sapiens, UniProt P00742); assay: Inhibition of factor 10a
Sequence of Coagulation factor X (P00742 41-179 limits assumed): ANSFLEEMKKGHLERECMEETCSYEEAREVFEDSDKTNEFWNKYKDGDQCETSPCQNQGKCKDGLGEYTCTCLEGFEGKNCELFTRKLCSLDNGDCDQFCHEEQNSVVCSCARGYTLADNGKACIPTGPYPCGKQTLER
Sequence of Coagulation factor X (P00742 235-488 limits assumed): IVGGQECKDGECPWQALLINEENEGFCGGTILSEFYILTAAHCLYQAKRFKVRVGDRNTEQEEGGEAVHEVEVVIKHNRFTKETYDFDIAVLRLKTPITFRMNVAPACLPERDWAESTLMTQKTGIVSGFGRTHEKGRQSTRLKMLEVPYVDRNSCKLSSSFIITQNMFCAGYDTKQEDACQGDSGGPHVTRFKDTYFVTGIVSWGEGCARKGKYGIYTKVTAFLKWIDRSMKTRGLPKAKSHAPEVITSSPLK
Method in brief: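 Human factor Xa (FX activated with Russell's viper venom) at about 5 mU was preincubated with inhibitor (0–250 µM final) for 15 min at 37 °C. […] IC50 came from a four-parameter logistic fit.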

[2] = Apparent solubility in phosphate buffered saline at pH 7.4 after 2 hrs; assay type: ADME
Method in brief: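 Compounds were serially diluted from 10 mM DMSO stock into PBS pH 7.4 (2% DMSO final), giving 1–200 µM final at eight concentrations, in duplicate. Incubation was 2 h at 37 °C. Solubility was taken as the onset of increased absorbance at 620 nm.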

[3] = Chemical stability assessed as half life of hydrolysis at pH 1; assay type: physicochemical; conditions: buffer
[4] = Chemical stability assessed as half life of hydrolysis at pH 8.8; assay type: physicochemical; conditions: buffer
[5] = Antitumor activity against Brown Norwegian rat bearing BN472 tumor assessed as reduction of tumor size at 1 mg/kg, ip administered once daily after 4 days of tumor transplantation for 17 to 18 days relative to control; assay type: functional; set-up: scale not given: the % may be the effect or the level left; conditions: route intraperitoneal
Method in brief: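 Rats bearing orthotopic BN472 breast tumours (grown three days) were dosed i.p. daily from day 4 for 17–18 days at 0.1 or 1 mg/kg. Vehicle-only i.p. controls were included. Tumour size and tumour weight were measured at the end of the treatment period and compared with controls.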

[6] = Antimetastatic activity against Brown Norwegian rat bearing BN472 tumor assessed as reduction of interpectoral lymph node weight at 1 mg/kg, ip administered once daily after 4 days of tumor transplantation for 17 to 18 days relative to control; assay type: functional; set-up: scale not given: the % may be the effect or the level left; conditions: route intraperitoneal
Rattus norvegicus = assay: Toxicity in Brown Norwegian rat bearing BN472 tumor assessed as effect on body weight at 1 mg/kg, ip administered once daily after 4 days of tumor transplantation for 17 to 18 days relative to control; assay type: organism-based; set-up: dose 1 mg/kg, route intraperitoneal; conditions: in vivo
Method in brief: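 Orthotopic BN472 breast tumour model in rats. Daily i.p. dosing at 0.1 or 1 mg/kg started on day 4 and ran 17–18 days, with vehicle-only i.p. controls. Side effects were assessed from body weight and the weights of several organs, compared with controls.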

Sequence of Urokinase-type plasminogen activator (P29598 20-177 limits assumed): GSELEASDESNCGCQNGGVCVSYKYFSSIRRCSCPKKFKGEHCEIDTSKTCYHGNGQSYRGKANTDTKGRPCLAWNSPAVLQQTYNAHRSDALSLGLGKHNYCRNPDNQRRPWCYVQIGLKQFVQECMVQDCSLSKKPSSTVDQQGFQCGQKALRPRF
Sequence of Urokinase-type plasminogen activator (P29598 179-432 limits assumed): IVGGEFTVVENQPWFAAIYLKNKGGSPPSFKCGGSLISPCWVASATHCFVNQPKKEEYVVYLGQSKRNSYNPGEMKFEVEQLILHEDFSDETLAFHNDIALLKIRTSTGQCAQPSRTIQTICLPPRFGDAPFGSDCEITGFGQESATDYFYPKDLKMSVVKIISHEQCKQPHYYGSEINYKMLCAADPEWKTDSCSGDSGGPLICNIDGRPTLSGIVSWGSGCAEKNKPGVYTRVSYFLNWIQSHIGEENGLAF
Sequence of Plasminogen (P00747 97-580 limits assumed): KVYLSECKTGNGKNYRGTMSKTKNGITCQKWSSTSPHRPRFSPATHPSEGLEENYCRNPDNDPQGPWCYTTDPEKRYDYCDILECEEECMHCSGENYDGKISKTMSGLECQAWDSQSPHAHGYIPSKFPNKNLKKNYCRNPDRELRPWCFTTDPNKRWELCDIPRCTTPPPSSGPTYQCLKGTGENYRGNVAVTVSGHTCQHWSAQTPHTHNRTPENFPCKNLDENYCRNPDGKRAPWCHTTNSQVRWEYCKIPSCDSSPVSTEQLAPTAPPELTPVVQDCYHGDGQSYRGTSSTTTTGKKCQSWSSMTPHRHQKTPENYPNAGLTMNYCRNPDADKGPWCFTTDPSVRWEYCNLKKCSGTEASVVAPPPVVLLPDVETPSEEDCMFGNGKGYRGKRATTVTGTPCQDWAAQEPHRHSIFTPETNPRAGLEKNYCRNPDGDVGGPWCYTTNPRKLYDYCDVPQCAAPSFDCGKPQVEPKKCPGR
Sequence of Plasminogen (P00747 581-810 limits assumed): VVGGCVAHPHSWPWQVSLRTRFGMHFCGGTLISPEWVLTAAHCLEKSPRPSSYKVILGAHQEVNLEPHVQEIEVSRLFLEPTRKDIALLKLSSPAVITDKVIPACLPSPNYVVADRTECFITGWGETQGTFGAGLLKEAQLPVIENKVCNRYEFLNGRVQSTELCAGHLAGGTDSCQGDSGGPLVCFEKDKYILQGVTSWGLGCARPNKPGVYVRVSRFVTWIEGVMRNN

## COC(=O)NC(Cc1ccc(NC(=N)N)cc1)P(=O)(Oc1ccc(NC(C)=O)cc1)Oc1ccc(NC(C)=O)cc1 (stereo not given)
[1]
  IC50: 0.0245 µM
Plasminogen
  IC50: 2.8 µM
Prothrombin
  IC50: 1.13 µM
Coagulation factor X
  IC50: 30 µM
[2]
  solubility at 2 h: > 200 µM
[3]
  half-life: 35 h
[4]
  half-life: 3 h
[5]
  Activity: 18%
[6]
  Activity: 6%
Rattus norvegicus
  Activity: 170.5 g
